High-throughput results deposited in PubChem by The Scripps Research Institute Molecular Screening Center.
Rev-RRE block = disrupts HIV-1 Rev binding to RRE RNA; P05866; Rev peptide-RRE RNA binding, FRET; inhibition, % at 8 µM; 0.79% of 97,000 active;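 active = inhibition above the screen-wide mean plus 3 SD, cut at about 35% in these data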;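 also: 0% = median DMSO wells and 100% = median Neomycin B control wells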
Target sequence (P05866 whole entry, looked up): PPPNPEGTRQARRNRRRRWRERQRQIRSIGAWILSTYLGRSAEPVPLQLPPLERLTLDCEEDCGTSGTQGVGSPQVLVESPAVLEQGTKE
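Assay system: Rev peptide and RRE RNA, both fluorescently labelled; times: 5 min preincubation and 15 min binding, 25 °C; detection: FRET, ex 480 nm, em 540 and 671 nm; read-out basis: % inhibition from 671/540 nm acceptor-to-donor ratio, scaled between controls; benchmarks: DMSO low control, neomycin B high control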
GALR2 agonist = GALR2 (human) receptor agonism | activation, % (concentration not given with the values) | GALR2-expressing cells, agonist activation read-out | 0.48% of 140,000 active | O43603 | AID 803; in the data active = activation above about 5%, passing the limit was not always enough;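 also: 0% = vehicle buffer wells and 100% = reference agonist at full effect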
GALR2 antag = antagonists of human galanin receptor 2 (GALR2); O43603; GALR2-expressing cells, antagonist mode; inhibition, % at 4 µM; 0.39% of 140,000 active; in the data active = inhibition above about 27%;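 also: cells stimulated with galanin 1-16 at roughly its EC80; 0% = agonist challenge control and 100% = basal control without agonist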
S1P2 ag = S1P2 (human) receptor agonism; O95136; S1P2-expressing cell line, agonist reporter read-out; activation, % at 4.5 µM; 0.46% of 97,000 active; AID 729; in the data active = activation above about 16%;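 also: 0% = vehicle low control and 100% = maximal reference agonist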
Target sequence (O95136 whole entry, looked up): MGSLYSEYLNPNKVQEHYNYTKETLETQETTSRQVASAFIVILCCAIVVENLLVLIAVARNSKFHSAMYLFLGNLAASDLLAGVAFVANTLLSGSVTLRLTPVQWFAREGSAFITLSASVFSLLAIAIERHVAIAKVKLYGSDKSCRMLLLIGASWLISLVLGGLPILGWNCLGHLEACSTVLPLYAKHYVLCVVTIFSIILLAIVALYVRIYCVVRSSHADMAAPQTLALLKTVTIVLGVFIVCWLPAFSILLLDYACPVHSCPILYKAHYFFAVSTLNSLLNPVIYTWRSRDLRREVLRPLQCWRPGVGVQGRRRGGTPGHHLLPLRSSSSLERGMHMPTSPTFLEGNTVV
S1P2 antag = antagonists of human S1P2 receptor. O95136. cell-based S1P2 antagonist assay, inhibition at 5 uM. inhibition, % at 5 µM. 0.21% of 97,000 active; in the data active = inhibition above about 45%;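 also: CRE beta-lactamase reporter cells expressing human S1P2 stimulated with S1P; 0% = agonist at EC80 alone and 100% = agonist plus reference antagonist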
GALR2 ag confirm = confirmation of human galanin receptor 2 (GALR2) agonists; shares compounds with GALR2 agonist; activation, % at 5.6 µM; 10% of 460 active; GALR2-expressing cells, agonist activation; in the data active = activation above about 8.4%;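 also: 0% = buffer-only vehicle wells and 100% = full reference agonist response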
BLA activ ctr = counter-screen for GALR2 agonists: beta-lactamase reporter activators; shares compounds with GALR2 agonist; CHO NFAT-bla reporter, beta-lactamase FRET activation; activation, % at 5.6 µM; 10% of 460 active; AID 865;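 active = activation above the screen-wide mean activation plus 3 SD, cut at about 8% in these data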;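 also: 0% = DMSO with PBS wells and 100% = thapsigargin positive control wells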
An asterisk follows results filed as active; · = no result given; [ ] = dose if it differs, or a comment. An excerpt weighted towards active compounds, which were near 1.6% of everything screened.

SMILES | Rev-RRE block | GALR2 agonist | GALR2 antag | S1P2 ag | S1P2 antag | GALR2 ag confirm | BLA activ ctr
O=C(Cn1c(=O)oc2cc(S(=O)(=O)N3CCCC3)ccc21)NC1CCCc2ccccc21 (stereo unspecified) | · | 15.6* | 5.0 | · | · | 2.1 | -1.6
COc1ccc(NS(=O)(=O)c2ccc(S(=O)(=O)N3CCCC3)cc2)cc1 | 4.9 | 14.7* | -12.0 | -3.0 | -1.5 | -1.1 | 0.0
CCOc1cc(/C=N\NC(=O)Cn2nc([N+](=O)[O-])cc2C)ccc1OCc1cccc2ccccc12 | 3.1 | 34.5* | -12.2 | -4.0 | -23.4 | -1.1 | -3.5
COc1ccc(CNC(=O)C(=O)NCC2OCCN2S(=O)(=O)c2cccs2)cc1 (stereo unspecified) | · | -2.0 | 6.0 | · | · | · | ·
CC(=O)c1ccc(N2CCN(C(C)C(=O)NC3CCCc4ccccc43)CC2)cc1 (stereo unspecified) | · | -0.7 | 2.0 | · | · | · | ·
COc1ccc2oc(=O)c(-c3ccccc3C(=O)N3CCOCC3)cc2c1 | · | -0.9 | 2.0 | · | · | · | ·
CCOC(=O)CS(=O)(=O)c1nc(-c2ccc(F)cc2)cc(C(F)(F)F)n1 | · | 9.3* | 50.7* | · | · | 3.4 | -8.9
Cc1ccc(OCCn2c(C)c(/C=N/n3cnnc3)c3ccccc32)cc1 | 0.0 | 9.1* | -6.6 | 6.1 | -27.7 | 4.5 | -1.9
CCOC(=O)c1cc(NC(=O)c2ccc(OC)cc2)c(=O)oc1-c1ccccc1 | 0.8 | -1.8 | 6.2 | -6.4 | -4.3 | · | ·
CN(C)c1ccc(C=Nc2ccccc2)cc1 | -4.5 | -0.4 | 0.2 | -4.8 | -9.7 | · | ·
CCOC(=O)c1c(CSC(=N)N)n(-c2ccc(Br)cc2)c2cc(Br)c(OC(C)=O)cc12 | · | 33.8* | -9.2 | · | · | -3.8 | -19.5
Cc1[nH]c2ccc(OCc3ccccc3)cc2c1CCN1C(=O)OC(C)(C)C1(C)O (stereo unspecified) | 1.0 | -2.7 | -1.9 | -3.2 | -7.9 | · | ·
Cn1c[n+](C)cc1-c1ccc(/C(N)=N/O)cc1 | · | -1.0 | -4.4 | · | · | · | ·
COc1ccc(CCn2c(N)c(C(=O)NCc3ccco3)c3nc4ccccc4nc32)cc1OC | 28.7 | 12.0* | 3.7 | 15.6 | -16.2 | 4.0 | 9.9*
CN(CC(O)CON=C1c2ccccc2-c2ccccc21)S(=O)(=O)c1ccc(Br)cc1 (stereo unspecified) | · | 10.9* | -12.5 | · | · | 0.1 | 1.4
CCN(CC)S(=O)(=O)c1ccc(N/N=C/c2cc(OC)c(OC)cc2OC)nc1 | · | 49.3* | 9.2 | · | · | 21.0* | 32.9*
Cc1ccc(C(=O)NC(=S)Nc2ccc(NC(=O)c3cccc(Cl)c3)cc2)cc1 | · | 10.1* | -1.9 | · | · | 5.4 | 5.0
CCOC(=O)C(Oc1ccc2c(-c3ccccc3)cc(=O)oc2c1)c1ccccc1 (stereo unspecified) | · | -0.3 | -8.5 | · | · | · | ·
O=c1[nH]c2ccccc2nc1-c1cccs1 | 3.0 | 11.7* | 4.0 | 15.1 | -10.7 | 1.2 | 3.8
O=C(Cn1c(=O)oc2cc(S(=O)(=O)N3CCCCCC3)ccc21)NC1CCCCCCC1 | 11.1 | -2.8 | 12.9 | -4.7 | 2.8 | · | ·
Cc1ccc(O)c(-c2cc(C(=O)Nc3ccc(S(=O)(=O)Nc4nc(C)cc(C)n4)cc3)[nH]n2)c1 | · | 0.2 | -1.6 | · | · | · | ·
CCOC(=O)c1c(Cc2cccc(Cl)c2)c[nH]c1C | · | -1.6 | -3.9 | · | · | · | ·
O=C(N/N=C/c1c(F)cccc1Cl)c1ccc(Cn2cc(Br)cn2)o1 | · | 40.0* | 14.5 | · | · | -0.7 | -2.8
N#Cc1ccsc1NC(=O)COC(=O)c1cc2ccccc2cc1O | · | -1.3 | 14.6 | · | · | · | ·
c1cc(CNc2ccc3c(c2)OCO3)ccn1 | 10.1 | -0.6 | -0.7 | -3.3 | 6.2 | · | ·
SMILES | Rev-RRE block | GALR2 agonist | GALR2 antag | S1P2 ag | S1P2 antag | GALR2 ag confirm | BLA activ ctr
Cn1ccnc1C(O)c1ccc(OCc2ccccc2)cc1 (stereo unspecified) | · | -1.9 | 9.9 | · | · | · | ·
CCOC(=O)c1ccc(NC(=O)CCc2ccc(CC)o2)cc1 | 2.4 | 8.4 | -6.1 | -2.1 | 1.3 | -0.9 | -0.4
O=C(Cc1ccccc1)NC(=S)Nc1cc(C(F)(F)F)ccc1Cl | 2.9 | 8.4* | -14.1 | -5.0 | 1.1 | 6.3 | 8.0
Nc1c(C(=O)c2ccccc2)sc2snc(SCC(=O)c3ccccc3)c12 | 77.8* | 78.7* | -0.4 | -8.4 | 15.2 | -2.1 | -3.5
N#C/C(=C\c1cn(CCOc2ccccc2F)c2ccccc12)C(=O)NCc1cccs1 | · | 9.2* | 2.7 | · | · | 1.9 | 1.1
COc1ccc(NC(=O)c2c(Nc3ccccc3)sc(C(=O)c3ccc(F)cc3)c2N)cc1 | 0.2 | -2.8 | -3.1 | -5.1 | 44.4 | · | ·
Brc1ccc(-c2nc(N/N=C/c3cccnc3)c3ccccc3n2)cc1 | 5.1 | 76.4* | 3.7 | -7.0 | 7.2 | 0.0 | -1.1
COc1ccc(CNCC(O)(c2ccc(Cl)cc2)c2ccc(Cl)cc2)cc1 | 16.1 | -0.3 | -6.2 | -5.9 | 26.7 | · | ·
CC(=O)c1c(C)[nH]c(C(=O)OCc2ccccc2)c1C | · | -0.7 | 3.7 | · | · | · | ·
N#C/C(=C/c1cccs1)c1nc2ccccc2[nH]1 | · | 0.2 | 19.1 | · | · | · | ·
COc1ccccc1NC(=O)c1ccc(-n2cccn2)nc1 | -2.5 | 0.4 | -10.2 | -1.7 | 6.5 | · | ·
C=CCN1C(=O)C(CC(=O)Nc2ccc(OC)cc2)N(Cc2ccco2)C1=S (stereo unspecified) | -5.4 | 16.2* | 13.0 | -2.2 | -11.4 | -1.0 | -2.2
COc1ccc(NC(=O)C(NC(=O)c2ccc(=O)[nH]c2)c2ccc(OC)cc2)cc1 (stereo unspecified) | · | -1.9 | -2.7 | · | · | · | ·
CCOC(=O)c1sc(C)c2c1NC1(CCCCCC1)NC2=O | -0.4 | 0.1 | 2.5 | -1.1 | -15.2 | · | ·
CC1CC(C)CN(CCCNC(=O)c2csc3c2CCCC3)C1 (stereo unspecified) | -1.2 | 108.0* | -7.1 | -7.7 | -6.9 | 0.0 | -1.2
COc1ccc(CCNC(=O)CN2CCOc3ccccc32)cc1OC | · | 17.7* | -2.7 | · | · | -0.7 | -1.5
Cc1oc(=O)c(NC(=O)c2ccccc2)cc1C(=O)c1ccccc1 | -0.6 | -2.7 | -1.3 | -9.2 | 27.6 | · | ·
O=c1[nH]c(/C=C/c2ccccc2OC(F)F)nc2c1cnn2-c1ccccc1 | · | 15.2* | -11.2 | · | · | 8.8* | 4.0
Cc1cc2c(C)cc(=O)oc2c2c1NCCC2 | 3.0 | 13.4* | -7.9 | 15.0 | -22.6 | 0.6 | 3.7
Cc1ccc(S(=O)(=O)N(C)c2ccccc2C(=O)NC2CCCC2)cc1 | · | -2.2 | 7.1 | · | · | · | ·
O=C(NCCc1ccccc1)c1ccc(CS(=O)(=O)Cc2ccccc2F)o1 | 2.8 | 9.3 | -1.7 | -1.0 | 2.5 | -0.5 | -1.4
Cc1ccc2nc3c(cc(C#N)c(=N)n3CCCN3CCOCC3)c(=O)n2c1 | 3.3 | -1.2 | 3.1 | 0.0 | -2.0 | · | ·
COc1ccc(Cc2nc(C(=O)Nc3ccc(OC)cc3)cs2)cc1 | 6.8 | 26.7* | -4.6 | -6.0 | -0.3 | -1.7 | -4.1
CCOC(=O)C1=C(C)N(CCCC(=O)O)C(=O)NC1c1ccccc1OS(=O)(=O)c1ccc(C)cc1 (stereo unspecified) | · | -2.4 | 1.8 | · | · | · | ·
COC(=O)c1c(C)[nH]c(C(=O)CSc2nnnn2-c2ccccc2)c1C | 2.5 | 99.3* | -4.5 | -5.6 | 1.5 | -0.2 | -1.6
C=CCOC(=O)C1=C(C)NC(SCC(N)=O)=C(C#N)C1c1cccs1 (stereo unspecified) | · | -0.8 | -3.3 | · | · | · | ·
